# Laboratory results: ChEMBL document CHEMBL1152646, “Synthesis, molecular docking and biological evaluation of metronidazole derivatives as potent Helicobacter pylori urease inhibitors” (Bioorg Med Chem, 2009)
# pIC50: −log10 of the molar value. Activity calls are given as the source filed them. The rule behind the calls is not given here.
# Target: Urease subunit alpha/Urease subunit beta (Helicobacter pylori (strain ATCC 700392 / 26695) (Campylobacterpylori), UniProt P69996)
# Experiment: Inhibition of Helicobacter pylori ATCC 43504 urease assessed as ammonia production after 3 hrs by indophenol method
# In short: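 Crude urease came from H. pylori grown 24 h at 37 °C, microaerobic, in brucella broth with 10% heat-inactivated horse serum. Cells were PBS-washed, frozen at -80 °C, sonicated 60 s in water with protease inhibitors, and mixed 1:1 with glycerol. Enzyme (4 U) and compound were preincubated at room temperature. Percent inhibition was screened at 1 mM; IC50 came from dose–response curves (≥3 experiments, mean S.D.).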
# Chain of Urease subunit alpha/Urease subunit beta (P69996 whole entry): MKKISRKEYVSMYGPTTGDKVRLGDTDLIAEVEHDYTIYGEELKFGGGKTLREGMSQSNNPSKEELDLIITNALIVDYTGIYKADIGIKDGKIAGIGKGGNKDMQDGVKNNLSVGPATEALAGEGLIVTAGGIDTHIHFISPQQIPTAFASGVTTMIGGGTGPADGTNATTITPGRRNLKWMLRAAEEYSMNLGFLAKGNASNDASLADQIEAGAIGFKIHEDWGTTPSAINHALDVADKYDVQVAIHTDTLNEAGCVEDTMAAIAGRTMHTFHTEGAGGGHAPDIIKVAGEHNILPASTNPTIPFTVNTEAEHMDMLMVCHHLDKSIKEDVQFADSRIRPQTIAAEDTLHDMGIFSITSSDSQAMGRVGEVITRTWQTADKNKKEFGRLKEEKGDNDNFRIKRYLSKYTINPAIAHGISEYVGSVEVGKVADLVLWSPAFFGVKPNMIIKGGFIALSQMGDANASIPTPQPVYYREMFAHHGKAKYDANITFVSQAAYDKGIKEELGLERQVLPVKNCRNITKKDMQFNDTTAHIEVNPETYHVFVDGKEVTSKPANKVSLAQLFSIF
# Chain of Urease subunit alpha/Urease subunit beta (P14916 whole entry, further chain): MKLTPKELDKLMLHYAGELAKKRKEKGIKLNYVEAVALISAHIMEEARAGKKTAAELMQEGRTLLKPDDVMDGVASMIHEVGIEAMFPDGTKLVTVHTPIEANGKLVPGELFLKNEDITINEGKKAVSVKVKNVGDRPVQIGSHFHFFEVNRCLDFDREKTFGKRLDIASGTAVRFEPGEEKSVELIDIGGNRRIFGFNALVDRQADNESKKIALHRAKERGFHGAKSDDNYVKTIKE
row,Compound,pIC50
1,Cc1ncc([N+](=O)[O-])n1CCOC(=O)c1cc(Br)ccc1OCCn1c([N+](=O)[O-])cnc1C,4.59
2,Cc1ncc([N+](=O)[O-])n1CCOC(=O)c1cc(Cl)ccc1OCCn1c([N+](=O)[O-])cnc1C,4.92

# Target: Urease subunit alpha/Urease subunit beta (Helicobacter pylori (strain ATCC 700392 / 26695) (Campylobacterpylori)) (UniProt P69996+P14916)
# Sequence (P14916 whole entry, looked up): as the sequence (P14916 whole entry, further chain) above
# Sequence (P69996 whole entry, looked up): as the sequence (P69996 whole entry) above
# Experiment: Inhibition of Helicobacter pylori ATCC 43504 urease assessed as ammonia production at 1 mM after 3 hrs by indophenol method
# In short: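 Crude urease from H. pylori ATCC 43504 grown 24 h at 37 °C microaerobically in brucella broth with 10% heat-inactivated horse serum; cells PBS-washed, stored at -80 °C, sonicated 60 s in water with protease inhibitors, extract mixed 1:1 with glycerol. Enzyme (4 U) preincubated 3 h at room temperature with compound; ammonia measured by indophenol method; percent inhibition.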
row,Compound,inhibition
1,Cc1ccc(C(=O)OCCn2c([N+](=O)[O-])cnc2C)c(OCCn2c([N+](=O)[O-])cnc2C)c1,38.3%
2,Cc1ncc([N+](=O)[O-])n1CCOC(=O)c1cc(I)ccc1OCCn1c([N+](=O)[O-])cnc1C,78.7%
3,Cc1ccc(OCCn2c([N+](=O)[O-])cnc2C)c(C(=O)OCCn2c([N+](=O)[O-])cnc2C)c1,48.4%
4,Cc1ncc([N+](=O)[O-])n1CCOc1c(Cl)cc(Cl)cc1C(=O)O,56.8%
5,Cc1cccc(C(=O)OCCn2c([N+](=O)[O-])cnc2C)c1OCCn1c([N+](=O)[O-])cnc1C,42.1%
6,Cc1ncc([N+](=O)[O-])n1CCOc1c(Br)cc(Br)cc1C(=O)O,56.1%
7,Cc1ccc(S(=O)(=O)OCCn2c([N+](=O)[O-])cnc2C)cc1,78.1%
8,Cc1ncc([N+](=O)[O-])n1CCOC(=O)c1cc(S(=O)(=O)O)ccc1OCCn1c([N+](=O)[O-])cnc1C,61.2%
9,Cc1ncc([N+](=O)[O-])n1CCOC(=O)c1cc(Br)ccc1OCCn1c([N+](=O)[O-])cnc1C,93.9%
10,Cc1ncc([N+](=O)[O-])n1CCOc1cc(N)ccc1C(=O)O,38.3%
11,Cc1ncc([N+](=O)[O-])n1CCOc1c(I)cc(I)cc1C(=O)O,53.9%
12,Cc1ccc(C(=O)O)c(OCCn2c([N+](=O)[O-])cnc2C)c1,inactive
13,Cc1ncc([N+](=O)[O-])n1CCO,inactive
14,Cc1ncc([N+](=O)[O-])n1CCOC(=O)c1ccc(Cl)cc1OCCn1c([N+](=O)[O-])cnc1C,82.2%
15,Cc1ncc([N+](=O)[O-])n1CCOC(=O)c1cc(Cl)ccc1OCCn1c([N+](=O)[O-])cnc1C,95.3%
